According to ChEMBL document CHEMBL4138220, “A fluorine scan of a tubulin polymerization inhibitor isocombretastatin A-4: Design, synthesis, molecular modelling, and biological evaluation” (Eur J Med Chem, 2018):
Calls of active or inactive are those of the source. The rule behind the calls is not given here.

Experiments:
[1] = system: HCT-116; assay: Antiproliferative activity against human HCT116 cells after 72 hrs by resazurin-based fluorescence assay; type: functional, cell-based; details: HCT-116, 72 h
[2] = Induction of basal contraction tone in isolated Wistar rat aorta rings at 10 uM after 10 mins in presence K60 solution (reference value: 0.2 +/- 0.2%); type: tissue-based
[3] = Intrinsic clearance in human liver microsomes at 5 uM preincubated for 5 mins followed by NADPH addition measured after 45 mins by UPLC-MS/MS analysis; type: ADME, microsome; details: read-out: CLH
[4] = Inhibition of sheep brain tubulin polymerization assessed as reduction in rate of microtubule assembly by DAPI-fluorescence based assay; parameters: species or system Ovis aries
Procedure, shortened: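 Sheep brain tubulin purified by two assembly–disassembly cycles, about 10 µM in buffer at pH 6.6 with MgCl2, EGTA and 1 mm GTP. Assembly followed continuously at 37 °C by DAPI fluorescence. IC50 is the concentration halving the maximum assembly rate versus no compound. Reference compounds run the same day. Average of three experiments.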

[5] = Metabolic stability in human plasma at 5 uM after 120 mins by UPLC-MS/MS analysis; type: ADME, cell-free; details: read-out: Stability
Procedure, shortened: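 Compound at 5 µM in human plasma at 37°C, sampled from 0 to 120 min. Stopped with acetonitrile, centrifuged, supernatant dried under nitrogen and reconstituted in 0.2% formic acid water/methanol 75/25. Measured by UPLC-MS/MS as % remaining. Procaine was the positive control.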

[6] = system: A549; assay: Antiproliferative activity against human A549 cells after 72 hrs by resazurin-based fluorescence assay; type: functional, cell-based; details: A549, 72 h
[7] = system: U-87 MG; assay: Antiproliferative activity against human U87 cells after 72 hrs by resazurin-based fluorescence assay; type: functional, cell-based, U-87MG ATCC
Procedure, shortened: (§1)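 CellTiter-Blue viability. Cells plated at 5 × 10^3 per well and cultured 24 h, then given compound in DMSO (under 0.1%) for 72 h. Resazurin added for 2 h, fluorescence read at ex 560/em 590 nm. […] Run in triplicate. U87-MG grown in DMEM (4.5 g/L glucose, 10% FCS, 1% glutamine). K562, K562R (doxorubicin-resistant), A549 and MCF7 grown in RPMI 1640 (10% FCS, 1% glutamine). All kept at 37 °C, 5% CO2.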

[8] = system: K562; assay: Antiproliferative activity against human K562 cells after 72 hrs by resazurin-based fluorescence assay; type: functional, cell-based; details: K562, 72 h; procedure, shortened: as §1
[9] = Metabolic stability in human liver microsomes at 5 uM after 120 mins in absence of NADPH by UPLC-MS/MS analysis; type: ADME, microsome; details: read-out: Stability
[10] = system: K-562R; assay: Antiproliferative activity against human K562R cells after 72 hrs by resazurin-based fluorescence assay; type: functional, cell-based; procedure, shortened: as §1
[11] = system: MCF7; assay: Antiproliferative activity against human MCF7 cells after 72 hrs by resazurin-based fluorescence assay; type: functional, cell-based; details: MCF7, 72 h; procedure, shortened: as §1
[12] = Increase in PGF2alpha-induced contractile response in isolated Wistar rat aorta rings at 10 uM after 10 mins; type: tissue-based
Procedure, shortened: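 Rat aortic rings 2–3 mm in PSS at 37°C, 95% O₂/5% CO₂, pH 7.4, isometric tension at 2 g resting force. Rings were kept if K60 contraction was ≥1.5 g and ACh (10 µM) relaxation ≥15%. Compound (10 µM) or DMSO 0.1% was given for 10 min, then cumulative PGF2α 1 nM–30 µM. Hill fits gave pD2 and Emax as % of K60. N = 6.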

[13] = Metabolic stability in human liver microsomes at 5 uM preincubated for 5 mins followed NADPH addition measured after 120 mins by UPLC-MS/MS analysis; type: ADME, microsome; details: read-out: Stability
[14] = target: T1, Tubulin (Homo sapiens) (UniProt P68371+Q9H4B7+P0DPH7+P68366+Q13509+Q71U36+P04350+Q3ZCM7+P07437+P68363+Q9BQE3+Q6PEY2+Q13885+Q9BVA1+Q9BUF5); assay: Inhibition of tubulin polymerization in human U87MG cells assessed as shrinkage of microtubule spindles at 10 nM after 24 hrs by Hoechst-33258 staining based inverted microscopy; type: cell-based
Procedure, shortened: (§2)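 U87-MG on chamber slides, 24 h with 5 or 10 nM, control 0.1% DMSO. Fixed in 2% paraformaldehyde, permeabilized with 0.25% Triton X-100, blocked with BSA/goat serum. Stained with mouse anti-β-tubulin overnight at 4°C, then Alexa 647 anti-mouse plus Hoechst 33258 for 2 h, then Alexa 488 phalloidin for F-actin. Imaged on an inverted microscope with a 60X oil objective.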

[15] = target: T1, Tubulin (Homo sapiens); assay: Inhibition of tubulin polymerization in human U87MG cells assessed as formation of disorganized actin network at 10 nM after 24 hrs by Hoechst-33258 staining based inverted microscopy; type: cell-based; procedure, shortened: as §2
[16] = target: T1, Tubulin (Homo sapiens); assay: Inhibition of tubulin polymerization in human U87MG cells assessed as formation of disorganized microtubule network at 5 nM after 24 hrs by Hoechst-33258 staining based inverted microscopy; type: cell-based; procedure, shortened: as §2
[17] = system: PBL; assay: Cytotoxicity against human PBL cells assessed as reduction in cell proliferation after 72 hrs by MTS assay
[18] = system: U-87 MG; assay: Cell cycle arrest in human U87MG cells assessed as accumulation at G2/M phase at 20 nM after 24 hrs by propidium iodide staining based flow cytometry; type: functional; details: U-87MG ATCC
Procedure, shortened: (§3)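 Exponentially growing HCT116 (RPMI 1640) or U87-MG (DMEM, 4.5 g/L glucose) cells, each medium with 10% FCS and 1% glutamine, treated 24 h at 20 nM in DMSO, with a DMSO control. DNA content measured by propidium iodide staining and flow cytometry.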

[19] = system: HCT-116; assay: Cell cycle arrest in human HCT116 cells assessed as accumulation at G2/M phase at 20 nM after 24 hrs by propidium iodide staining based flow cytometry; type: functional; procedure, shortened: as §3
[20] = system: PBL; assay: Cytotoxicity against human PBL cells assessed as reduction in cell viability after 72 hrs by MTS assay; type: cell-based
Procedure, shortened: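 PBMCs from healthy donors were isolated on a Ficoll gradient and cultured overnight at 37°C in RPMI-1640 with 10% FCS. Non-adherent cells were set at 5 × 10⁵/mL with PHA 2.5 µg/mL (proliferating) or without it (quiescent). Serial dilutions 0.001–25 µM final (10 mM DMSO stocks) were applied for 72 h at 37°C, and viability was read by MTS.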

[21] = system: A549; assay: Potency index, ratio of combretastatin A-4 IC50 to compound IC50 for antiproliferative activity against human A549 cells; type: functional
[22] = target: T1, Tubulin (Homo sapiens); assay: Inhibition of tubulin polymerization in human U87MG cells assessed as multinucleation at 10 nM after 24 hrs by Hoechst-33258 staining based inverted microscopy; type: cell-based; procedure, shortened: as §2

SMILES: COc1ccc(C(C)c2cc(OC)c(OC)c(OC)c2)cc1OC(F)(F)F (stereo not given)
- IC50 [1]: > 10000 nM

SMILES: C=C(c1ccc(OC(F)(F)F)cc1)c1cc(OC)c(OC)c(OC)c1
- IC50 [1]: 5000 nM

SMILES: C=C(c1ccc(OC)c(N)c1)c1cc(F)c(F)c(F)c1
- IC50 [1]: 100 nM

SMILES: COc1ccc(C(C)c2cc(OC)c(OC)c(OC)c2)cc1F (stereo not given)
- IC50 [1]: 85 nM

SMILES: C=C(c1ccc(OC)c(N)c1)c1cc(OC)c(OC)c(OC)c1
- IC50 [1]: 2 nM
- Activity [2]: 1.6%
- microsomal CLint at 5 µM [3]: 46 µL/min/mg
- IC50 [4]: 2200 nM
- remaining at 2 h, 5 µM [5]: 94%
- IC50 [6]: 7 nM
- IC50 [7]: 9 nM
- IC50 [8]: 5 nM
- remaining at 2 h, 5 µM [9]: 6%
- IC50 [10]: 2 nM
- IC50 [11]: 2.9 nM
- pD2 [12]: 5.79
- remaining at 2 h, 5 µM [13]: 11.6%

SMILES: C=C(c1ccc(OC)c(OC(F)(F)F)c1)c1cc(OC)c(OC)c(OC)c1
- IC50 [1]: 1500 nM

SMILES: C=C(c1ccc(OC(F)(F)F)c(F)c1)c1cc(OC)c(OC)c(OC)c1
- IC50 [1]: 2000 nM

SMILES: COc1cc(C(C)c2ccc(OC(F)(F)F)cc2)cc(OC)c1OC (stereo not given)
- IC50 [1]: > 10000 nM

SMILES: C=C(c1ccc(OC(F)(F)F)cc1)c1cc(OC)cc(OC)c1
- IC50 [1]: > 10000 nM

SMILES: COc1ccc(C(=C(F)F)c2cc(OC)c(OC)c(OC)c2)cc1N
- inhibition [14]: Active
- IC50 [1]: 0.9 nM
- Activity [2]: 2.1%
- microsomal CLint at 5 µM [3]: 43 µL/min/mg
- IC50 [4]: 2000 nM
- inhibition [15]: Active
- inhibition [16]: Active
- remaining at 2 h, 5 µM [5]: 100%
- IC50 [6]: 2 nM
- IC50 [7]: 0.2 nM
- IC50 [8]: 0.4 nM
- remaining at 2 h, 5 µM [9]: < 5%
- IC50 [17]: > 10000 nM
- IC50 [10]: 0.1 nM
- IC50 [11]: 1.5 nM
- Activity [18]: Active
- Activity [19]: Active
- IC50 [20]: > 10000 nM
- pD2 [12]: 5.94
- Ratio IC50 [21]: 90
- inhibition [22]: Active
- remaining at 2 h, 5 µM [13]: 13.6%

SMILES: COc1cc(C(C)c2ccc(OC(F)F)c(N)c2)cc(OC)c1OC (stereo not given)
- IC50 [1]: 18 nM

SMILES: COc1ccc(/C=C\c2cc(OC)c(OC)c(OC)c2)cc1O [COMBRETASTATIN A4]
- Activity [2]: 0.7%
- IC50 [4]: 2100 nM
- IC50 [7]: 3 nM
- IC50 [8]: 6 nM
- IC50 [17]: 100 to 500 nM
- IC50 [10]: 23 nM
- IC50 [11]: 8 nM
- IC50 [20]: > 10000 nM
- pD2 [12]: 5.73

SMILES: C=C(c1ccc(OC)c(O)c1)c1cc(OC)c(OC)c(OC)c1
- IC50 [4]: 2000 nM
- IC50 [6]: 20 nM
- IC50 [7]: 8 nM
- IC50 [10]: 2.2 nM
- IC50 [11]: 8 nM

SMILES: C=C(c1cc(OC)c(OC)c(OC)c1)c1ccc(OC(F)(F)F)c([N+](=O)[O-])c1
- IC50 [1]: 4000 nM

SMILES: COc1ccc(C(=C(F)F)c2cc(OC)c(OC)c(OC)c2)cc1O
- IC50 [1]: 2 nM
- microsomal CLint at 5 µM [3]: 64 µL/min/mg
- IC50 [4]: 2000 nM
- remaining at 2 h, 5 µM [5]: 100%
- IC50 [6]: 2 nM
- IC50 [7]: 0.3 nM
- IC50 [8]: 2.2 nM
- remaining at 2 h, 5 µM [9]: 20%
- IC50 [10]: 0.2 nM
- IC50 [11]: 0.6 nM
- remaining at 2 h, 5 µM [13]: 5%

SMILES: COc1cc(C(=C(F)F)c2ccc(OC(F)F)c(N)c2)cc(OC)c1OC
- IC50 [1]: 9.14 nM

SMILES: C=C(c1ccc(OC(F)(F)F)cc1)c1c(OC)cc(OC)cc1OC
- IC50 [1]: > 10000 nM

SMILES: COc1cc(C(C)c2ccc(OC(F)(F)F)c(F)c2)cc(OC)c1OC (stereo not given)
- IC50 [1]: 5000 nM

SMILES: C=C(c1ccc(OC)c(F)c1)c1cc(OC)c(OC)c(OC)c1
- IC50 [1]: 7 nM
- IC50 [4]: 4000 nM
- IC50 [6]: 8 nM
- IC50 [7]: 8 nM
- IC50 [8]: 6 nM
- IC50 [10]: 2 nM
- IC50 [11]: 1 nM

SMILES: C=C(c1cc(OC)cc(OC)c1)c1ccc(OC(F)(F)F)c([N+](=O)[O-])c1
- IC50 [1]: > 10000 nM

SMILES: COc1cc(C(C)c2ccc(OC(F)(F)F)c(N)c2)cc(OC)c1OC (stereo not given)
- IC50 [1]: 3000 nM

SMILES: COc1ccc(C(c2cc(OC)c(OC)c(OC)c2)C(F)F)cc1O (stereo not given)
- IC50 [1]: 30 nM

SMILES: C=C(c1ccc(OC(F)F)c(N)c1)c1cc(OC)c(OC)c(OC)c1
- IC50 [1]: 1 nM
- Activity [2]: 2.2%
- microsomal CLint at 5 µM [3]: 13.6 µL/min/mg
- IC50 [4]: 400 nM
- remaining at 2 h, 5 µM [5]: 100%
- IC50 [6]: 2.2 nM
- IC50 [7]: 0.6 nM
- IC50 [8]: 4 nM
- remaining at 2 h, 5 µM [9]: 9%
- IC50 [17]: > 10000 nM
- IC50 [10]: 0.15 nM
- IC50 [11]: 2 nM
- IC50 [20]: > 10000 nM
- pD2 [12]: 5.87
- remaining at 2 h, 5 µM [13]: 3.3%

SMILES: C=C(c1ccc(OC(F)F)c(N)c1)c1cc(C)nc2ccccc12
- IC50 [1]: 20.2 nM

SMILES: C=C(c1ccc(OC(F)(F)F)c(N)c1)c1cc(OC)c(OC)c(OC)c1
- IC50 [1]: 200 nM
